ChEMBL document CHEMBL2346581, “Increasing the efficiency of ligands for FK506-binding protein 51 by conformational control” (J Med Chem, 2013)

Assays:
[1] = molecular target: T1, Peptidyl-prolyl cis-trans isomerase FKBP5 (Homo sapiens, UniProt Q13451); test: Binding affinity to human FKBP51 by competitive fluorescence polarization assay
T1 sequence (Q13451 whole entry): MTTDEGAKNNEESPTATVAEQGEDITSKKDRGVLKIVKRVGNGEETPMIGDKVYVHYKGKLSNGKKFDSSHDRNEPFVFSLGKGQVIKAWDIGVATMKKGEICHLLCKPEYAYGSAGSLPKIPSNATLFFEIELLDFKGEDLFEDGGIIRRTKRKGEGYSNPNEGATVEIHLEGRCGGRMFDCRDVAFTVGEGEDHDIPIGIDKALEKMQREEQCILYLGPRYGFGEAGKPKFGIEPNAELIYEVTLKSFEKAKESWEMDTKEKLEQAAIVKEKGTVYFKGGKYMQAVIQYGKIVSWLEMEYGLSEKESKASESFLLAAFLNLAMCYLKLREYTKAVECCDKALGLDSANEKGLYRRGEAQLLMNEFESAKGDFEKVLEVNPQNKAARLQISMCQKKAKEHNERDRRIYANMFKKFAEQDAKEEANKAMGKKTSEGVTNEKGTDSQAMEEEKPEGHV
Outline: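 Competitive fluorescence polarization binding assay against the purified FK506-binding domain of human FKBP51, run per a previously described protocol. The read-out is K_i.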

[2] = molecular target: Peptidyl-prolyl cis-trans isomerase FKBP1A (Homo sapiens, UniProt P62942); test: Binding affinity to FKBP12 (unknown origin) by competitive fluorescence polarization assay
[3] = molecular target: T1, Peptidyl-prolyl cis-trans isomerase FKBP5; test: Binding affinity to human His-tagged FKBP51 FK1 domain (1 to 140) by isothermal titration calorimetric analysis
[4] = molecular target: T2, Peptidyl-prolyl cis-trans isomerase FKBP5 (Homo sapiens) (UniProt Q13451); test: Binding affinity to FKBP51 (unknown origin) assessed as increase in [3H]-dexamethasone binding to glucocorticoid receptor
T2 sequence (whole entry): T1 sequence (Q13451 whole entry)
Outline: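 Reconstituted glucocorticoid receptor (GR) hormone-binding assay. GR-containing lysates were supplemented with purified FKBP51 and incubated with ³H-dexamethasone across a range of compound concentrations. Free ³H-dexamethasone was removed with charcoal–dextran, and GR-bound ³H-dexamethasone was then measured as the read-out.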

Peptidyl-prolyl cis-trans isomerase FKBP1A, sequence (P62942 whole entry, the tested form may be a part): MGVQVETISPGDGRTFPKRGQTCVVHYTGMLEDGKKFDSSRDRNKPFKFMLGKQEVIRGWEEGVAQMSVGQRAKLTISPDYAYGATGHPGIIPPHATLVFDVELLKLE

Ki [1] [µM] | Ki [2] [nM] | SMILES | Kd [3] [µM] | Activity [4]
> 100 | 27700 | CCC(C)(C)C(=O)C(=O)N1C2CCC[C@H]1C(=O)N1CCc3cc(OC)cc(OC)c3[C@]21C |  | 
> 100 |  | COc1ccc(OCCOC(=O)C2CCCCN2S(=O)(=O)c2ccc3ncsc3c2)cc1OC (stereo not given) |  | 
> 100 |  | COc1ccc(OCCOC(=O)C2CCCCN2C(=O)C(=O)c2cc(OC)c(OC)c(OC)c2)cc1OC (stereo not given) |  | 
0.08 |  | C=CC[C@@H]1/C=C(\C)C[C@H](C)C[C@H](OC)[C@H]2O[C@@](O)(C(=O)C(=O)N3CCCC[C@H]3C(=O)O[C@H](/C(C)=C/[C@@H]3CC[C@@H](O)[C@H](OC)C3)[C@H](C)[C@@H](O)CC1=O)[C@H](C)C[C@@H]2OC [TACROLIMUS ANHYDROUS] |  | 
> 100 | 870 | COc1cc2c(c(OC)c1)[C@]1(C)C3CCC[C@@H](C(=O)N1CC2)N3S(=O)(=O)c1cc(Cl)cc(Cl)c1 |  | 
> 100 |  | COc1ccc(OCCOC(=O)C2CCCCN2S(=O)(=O)c2cc(Cl)cc(Cl)c2)cc1OC (stereo not given) |  | 
> 100 |  | CCOC(=O)C1CCCCN1S(=O)(=O)c1ccc2[nH]c(=O)sc2c1 (stereo not given) |  | 
0.2 |  | COc1ccc(CC[C@@H](OC(=O)C2CCCCN2S(=O)(=O)c2cc(Cl)c(O)c(Cl)c2)c2cccc(OCCN3CCOCC3)c2)cc1OC (stereo not given in full) |  | 
2.7 |  | CCC(C)(C)C(=O)C(=O)N1CCCCC1C(=O)O[C@H](CCc1ccc(OC)c(OC)c1)c1cccc(OCC(=O)O)c1 (stereo not given in full) |  | 
0.003 |  | CO[C@H]1C[C@@H]2CC[C@@H](C)[C@@](O)(O2)C(=O)C(=O)N2CCCC[C@H]2C(=O)O[C@H]([C@H](C)C[C@@H]2CC[C@@H](O)[C@H](OC)C2)CC(=O)[C@H](C)/C=C(\C)[C@@H](O)[C@@H](OC)C(=O)[C@H](C)C[C@H](C)/C=C/C=C/C=C/1C [SIROLIMUS] |  | 
> 100 | 2100 | COc1cc2c(c(OC)c1)[C@]1(C)C3CCC[C@@H](C(=O)N1CC2)N3S(=O)(=O)c1cc(Cl)c(O)c(Cl)c1 |  | 
18.1 | 500 | COc1cc2c(c(OC)c1)[C@]1(C)C3CCC[C@@H](C(=O)N1CC2)N3C(=O)C(=O)c1cc(OC)c(OC)c(OC)c1 |  | 
 |  | COc1ccc(OCCN2CC3CCCC(C2=O)N3S(=O)(=O)c2ccc3[nH]c(=O)sc3c2)cc1OC (stereo not given) | 10.5 | Dose-dependent effect
7.6 |  | COc1ccc(OCCOC(=O)C2CCCCN2S(=O)(=O)c2ccc3[nH]c(=O)sc3c2)cc1OC (stereo not given) | 3.3 | Dose-dependent effect
 |  | COc1ccc(OCCN2CCC3CCCC(C2=O)N3S(=O)(=O)c2ccc3[nH]c(=O)sc3c2)cc1OC (stereo not given) | 0.36 | Dose-dependent effect
> 100 | 2800 | COc1cc2c(c(OC)c1)[C@]1(C)C3CCC[C@@H](C(=O)N1CC2)N3C(=O)C(=O)[C@]1(C)CCCC[C@H]1C |  | 
13.8 |  | COc1ccc(CC[C@@H](OC(=O)C2CCCCN2S(=O)(=O)c2cc(Cl)cc(Cl)c2)c2cccc(OCC(=O)O)c2)cc1OC (stereo not given in full) |  | 

SMILES | Ki [1] [µM] | Ki [2] [nM] | Kd [3] [µM] | Activity [4]
COc1ccc(OCCN2CC3CCCC(C2=O)N3S(=O)(=O)c2cc(Cl)cc(Cl)c2)cc1OC (stereo not given) | 1.2 |  |  | 
CCN1CC2CCCC(C1=O)N2C(=O)C(=O)c1cc(OC)c(OC)c(OC)c1 (stereo not given) | > 100 |  |  | 
COc1ccc(OCCN2CCC3CCCC(C2=O)N3S(=O)(=O)c2cc(Cl)cc(Cl)c2)cc1OC (stereo not given) | 8.8 |  |  | 
COc1ccc(OCCN2CCC3CCCC(C2=O)N3C(=O)C(=O)c2cc(OC)c(OC)c(OC)c2)cc1OC (stereo not given) | 23.7 |  |  | 
